rCAG RNA binder – binds r(CAG) RNA repeats. inhibition, % at 3 µM. r(CAG) RNA repeat, TO-PRO-1 dye displacement fluorescence. hit rate 1.3% among 370,000;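 active means inhibition above the plate cutoff, the mean of all test compounds on that plate plus 3 SD, cut at about 35% in these data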;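 further: 0% = DMSO alone and 100% = 100 µM mitoxantrone as full dye displacement; higher means more dye released from RNA so lower well fluorescence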
mABHD4 FP – inhibits mouse alpha/beta hydrolase domain 4; Q8VD66; purified mABHD4, FP-Rh probe fluorescence polarization; inhibition, % at 8.92 µM; hit rate 0.54% among 370,000; AID 720543;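 active means inhibition exceeding the mean over every tested compound plus 3 SD, cut at about 30% in these data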;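 further: 0% = plate median of compound wells and 100% = S159A mutant with DMSO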
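assay system = mABHD4 protein | compound dosing = single nominal dose of 8.92 µM, 0.89% DMSO final | read-out basis = percent inhibition of probe binding, normalized to plate controls | schedule = Enzyme–compound pre-incubation 45 min, then probe 60 min, both 25 °C | detection = fluorescence polarization, excitation 525 nm, emission 598 nm, BODIPY TMR filters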
TCR CD3 inh – inhibitors of human TCR-CD3 interaction. TAMRA-labeled TCR probe fluorescence, biochemical. hit rate 0.37% among 360,000. inhibition, % at 9.4 µM; in the data active means inhibition above about 19%;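 further: recombinant mutant TCR 2C K166C tagged with TAMRA read by polarization; 0% = receptor in buffer alone and 100% = receptor with positive control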
PRMT1 FP inh – inhibitors of human PRMT1. Q99873. recombinant PRMT1, activity-based probe fluorescence polarization. inhibition, % at 2.79 µM. hit rate 1.3% among 370,000. AID 652257;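 active means inhibition above about 21% made by adding two undisclosed values, limit read from the data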
HTRA1 inh – blocks human HTRA1 serine peptidase. hit rate 0.5% among 340,000. inhibition, % at 5.96 µM. Q92743. AID 504803. recombinant HTRA1, FP-rhodamine activity-based probe, fluorescence polarization; in the data active means inhibition above about 36%;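 further: 0% = enzyme with DMSO and 100% = wells lacking enzyme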
SIAE primary – inhibitors of human sialic acid acetylesterase SIAE. hit rate 0.69% among 370,000. SIAE FP-Rh probe binding, fluorescence polarization. inhibition, % at 9.66 µM. Q9HAT2;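 active means inhibition above a cutoff: mean of compounds within the control limits plus 3 SD of those, cut at about 17% in these data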;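 further: 0% = plate median of compound wells and 100% = probe without SIAE protein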
Target sequence (Q9HAT2 whole entry, looked up): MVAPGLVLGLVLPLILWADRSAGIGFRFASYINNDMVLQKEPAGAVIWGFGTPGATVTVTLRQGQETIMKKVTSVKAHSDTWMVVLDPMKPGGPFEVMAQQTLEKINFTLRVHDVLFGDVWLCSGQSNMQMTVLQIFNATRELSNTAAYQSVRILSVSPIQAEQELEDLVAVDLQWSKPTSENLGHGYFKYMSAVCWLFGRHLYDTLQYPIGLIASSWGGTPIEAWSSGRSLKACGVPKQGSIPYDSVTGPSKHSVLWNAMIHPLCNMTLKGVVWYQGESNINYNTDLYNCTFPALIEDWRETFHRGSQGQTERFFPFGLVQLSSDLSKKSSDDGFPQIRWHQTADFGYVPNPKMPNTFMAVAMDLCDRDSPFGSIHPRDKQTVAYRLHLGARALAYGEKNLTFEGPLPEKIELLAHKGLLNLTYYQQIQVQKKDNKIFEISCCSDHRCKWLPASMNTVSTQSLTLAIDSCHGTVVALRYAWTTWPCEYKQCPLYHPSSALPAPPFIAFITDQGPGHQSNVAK
rCAG bind conf – r(CAG) RNA repeat binding, confirmation; shares compounds with rCAG RNA binder; TO-PRO-1 dye displacement fluorescence; inhibition, % at 3 µM; hit rate 70% among 4,300; AID 652065;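 active means inhibition above a per-plate cutoff, the mean inhibition of sample wells plus 3 SD, cut at about 35% in these data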;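 further: loss of TO-PRO-1 fluorescence as compound displaces dye from 1x1 AA loop RNA; 0% = DMSO only wells and 100% = 100 µM mitoxantrone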
dCAG dye counter – disrupts DNA CAG TO-PRO-1 complex, flagging rCAG hits. d(CAG) DNA oligo TO-PRO-1 dye displacement, fluorescence. shares compounds with rCAG RNA binder. hit rate 94% among 4,300. AID 652068. inhibition, % at 3 µM;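 active means inhibition above its plate's cutoff, the mean test-well inhibition plus 3 SD, cut at about 4.8% in these data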;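 further: 0% = DNA dye mix with DMSO and 100% = 100 µM mitoxantrone; hits displace the dye from DNA and so lower well fluorescence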
dCAG dye DR – counter-screen for rCAG binders: inhibitors of DNA CAG TO-PRO-1 complex; shares compounds with rCAG RNA binder; DNA CAG/GTC duplex TO-PRO-1 dye displacement fluorescence; IC50, µM; hit rate 20% among 250; in the data active means IC50 below about 10 µM
The depositor's hits bear a star; i = inactive; · = no result given. An excerpt weighted towards active compounds, which were near 3.5% of everything screened.

SMILES | rCAG RNA binder | mABHD4 FP | TCR CD3 inh | PRMT1 FP inh | HTRA1 inh | SIAE primary | rCAG bind conf | dCAG dye counter | others
C[C@@H]1CCCN1c1ccc2c(c1)OCCCN(C1CC1)S2(=O)=O | 3.3 | -14.1 | · | -5.8 | · | 6.9 | · | ·
CC1CCCCC1N(C(=O)c1cc(C2CC2)on1)C1CCCCCC1 (stereo unspecified) | 0.5 | 9.3 | · | 3.9 | · | -3.1 | · | ·
COc1ccc(-c2nnc(SCC(=O)N3CCCC3)o2)c(OC)c1 | -0.1 | -15.7 | -4.3 | -3.3 | 3.5 | 5.0 | · | ·
COc1cc(/C=C2\SC(=S)N(CCCCC(=O)O)C2=O)ccc1OS(=O)(=O)c1ccc(C)cc1 | 78.6* | 15.5 | 13.2 | 7.2 | -39.9 | -12.9 | 79.9* | 43.5*
Nc1cccc2nsnc12 | 1.2 | 1.6 | 9.7 | 7.4 | 4.8 | 7.1 | · | ·
O=C(NC1CCCCC1)C(c1ccccc1)n1c(=O)c(-c2cc3ccccc3[nH]2)nc2ccccc21 (stereo unspecified) | 9.5 | 7.6 | 4.6 | 0.6 | · | -18.2 | · | ·
COC(=O)C12C=C3CC(c4ccc(C(F)(F)F)cc4)=C3C(=O)N1Cc1[nH]c3ccccc3c1C2 (stereo unspecified) | 13.2 | -1.0 | · | 1.6 | · | -0.1 | · | ·
CC(=O)NS(=O)(=O)c1ccc(N=c2ssc3c2-c2ccc(C)cc2NC3(C)C)cc1 | 61.4* | 15.8 | 0.7 | 0.6 | 3.1 | 1.7 | 52.1* | 21.0*
CSc1ccc(C(=S)N2CCN(CCO)CC2)cc1 | -3.2 | -0.1 | 2.7 | 21.1 | 5.0 | 2.9 | · | ·
Cc1nn(-c2ccccc2)c(Cl)c1/C=C(/CC(=O)O)c1nc2ccccc2s1 | 47.2* | 0.2 | 1.1 | -1.8 | -6.6 | -1.0 | 35.9* | 9.8*
COc1cc(/C=C(/C#N)C(=O)Nc2ccccc2)c(Br)cc1OCc1ccc(C(=O)O)cc1 | 46.1* | -45.3 | 3.6 | 2.4 | -15.7 | -6.9 | 72.7* | 35.2*
O=C(CNS(=O)(=O)c1ccccc1)N1CCN(c2ccccn2)CC1 | 1.8 | 0.4 | · | -2.0 | · | 0.1 | · | ·
CCc1nnc(NS(=O)(=O)c2ccc(NC(=O)c3ccccc3O)cc2)s1 | 14.4 | -0.3 | -2.8 | -7.3 | 0.2 | 1.1 | · | ·
CC(C)CCN1C(=O)c2ccc(C(=O)Nc3ccccc3C(=O)O)cc2C1=O | 54.8* | -3.7 | 8.7 | 0.4 | -11.8 | -25.5 | 80.3* | 51.1*
Cc1c(Br)cc(-c2nnco2)cc1Br | 39.5* | 5.1 | 0.8 | 3.2 | 3.9 | -4.7 | 3.8 | 0.9
C=CCNC(=O)c1onc(CSc2ccc(C(C)C)cc2)c1C(=O)O | 37.8* | -10.5 | 5.6 | -2.1 | -20.8 | 3.5 | 24.5 | 3.7
Cc1ccc(S(=O)(=O)/N=C2/NC(=O)/C(=C/c3cc([N+](=O)[O-])ccc3O)S2)cc1 | 88.0* | 17.2 | -11.6 | 13.8 | -4.4 | -31.8 | 66.9* | 24.6*
CCOc1ccccc1NC(=O)/C(C#N)=C/c1c(C)nn(-c2ccc(F)cc2)c1Cl | 0.9 | -1.4 | -1.3 | 1.4 | -2.8 | 0.4 | · | ·
COc1cc(/C=C2/C(=O)c3cccc([N+](=O)[O-])c3C2=O)c(Br)cc1O | 59.8* | 46.2* | -6.8 | 62.1* | 29.6 | -14.9 | 89.2* | 62.0*
Cc1ccc(OS(=O)(=O)c2ccccc2)c(/C=N/N=C2\NC(=O)C(C)S2)c1 (stereo unspecified) | 36.3* | -1.2 | 6.0 | -2.0 | -18.7 | 3.0 | 46.1* | 12.8*
C=CCNC(=O)c1onc(CSc2cccc3ccccc23)c1C(=O)O | 40.4* | -23.9 | 3.0 | 1.1 | -21.1 | -12.3 | 29.1 | 5.2*

Bioassay records: PubChem BioAssay, The Scripps Research Institute Molecular Screening Center
